# Data: ChEMBL document CHEMBL1126902, “Synthesis, chemical reactivity, and antitumor evaluation of congeners of carmethizole hydrochloride, an experimental "acylated vinylogous carbinolamine" tumor inhibitor” (J Med Chem, 1993)
# Experiments:
# A549 = assay: Concentration required to inhibit tumor growth in A549, human lung carcinoma (NSCLC) cell line; format: functional, cell-based
# Method in brief: (§1)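 Cells grown in RPMI 1640 with 5% fetal calf serum, 5% NuSerum IV and 20 mM HEPES, seeded and allowed to adhere overnight. Compound dissolved in RPMI-1640 plus HEPES and tested over a 5 log range (10 concentrations) for 72 h. Read-out by sulforhodamine B assay. Median-effect dose derived by nonlinear regression of the concentration-effect curve.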
# HT-29 = assay: Concentration required to inhibit tumor growth in HT29, human colon adenocarcinoma cell line; format: functional, cell-based; settings: Homo sapiens, HT-29; method in brief: as §1
# [1] = Concentration required to inhibit tumor growth in […], human breast adenocarcinoma cell line; format: functional; method in brief: as §1
# [2] = Concentration required to inhibit tumor growth in PSN-1, human pancreatic carcinoma cell line; format: functional
# Method in brief: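 PSN-1 pancreatic carcinoma cells exposed to compound dissolved in RPMI-1640 plus HEPES at its maximum soluble concentration for 72 h. Read-out by sulforhodamine B colorimetric assay.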
# L1210 (Mus musculus) = assay: Concentration required to inhibit tumor growth in L1210, murine lymphocytic leukemia cell line
# [3] = Percent increase in life span of dying mice tested in vivo at 45.5 mg/kg against ip implanted LOX amelanotic melanoma in mice (60-day survivors); format: functional; settings: Mus musculus, 1440 h, route intraperitoneal
# Method in brief: (§2)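 Female CD2F1 mice implanted ip with ascitic fluid carrying ca. 1.7×10^6 LOX amelanotic melanoma cells. Drug given ip on days 1, 5 and 9, starting 24 h after implant, dosed by exact body weight; solutions or suspensions made fresh daily. %ILS is from the median day of death of dying mice versus controls, excluding 60-day survivors.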
# [4] = Percent increase in life span of dying mice tested in vivo at 91 mg/kg against ip implanted LOX amelanotic melanoma in mice (60-day survivors); format: functional; settings: Mus musculus, 1440 h, route intraperitoneal
# Method in brief: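 Nude CD2F1 female mice were implanted ip with ascitic fluid containing ca. 1.7×10^6 LOX amelanotic melanoma cells. Drug was given ip on days 1, 5 and 9, starting 24 h after implantation, and dosed by exact body weight. Solutions or suspensions were made fresh daily in saline plus Tween 80. %ILS was calculated from the median day of death of dying mice versus controls, excluding 60-day survivors.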
# [5] = Change in tumor cell population in ip implanted LOX amelanotic melanoma in mice after administration of compound at 91 mg/kg; format: functional, Mus musculus; settings: route intraperitoneal
# Method in brief: (§3)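 Female CD2F1 mice were implanted ip with ascitic fluid holding ca. 1.7×10^6 LOX cells. Dosing was ip on days 1, 5 and 9, starting 24 h after implantation, by exact body weight, as a solution or suspension in saline plus Tween 80, freshly prepared daily. KE is the net log change in viable tumor cells from start to end of treatment. Bracketed KE assumes Poisson survival, with 60-day survivors tumor-free.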
# [6] = Change in tumor cell population in ip implanted LOX amelanotic melanoma in mice after administration of compound at 182 mg/kg; format: functional, Mus musculus; settings: route intraperitoneal; method in brief: as §3
# [7] = Change in tumor cell population in ip implanted LOX amelanotic melanoma in mice after administration of compound at 22.75 mg/kg; format: functional, Mus musculus; settings: route intraperitoneal; method in brief: as §3
# [8] = Change in tumor cell population in ip implanted LOX amelanotic melanoma in mice after administration of compound at 45.5 mg/kg; format: functional, Mus musculus; settings: route intraperitoneal; method in brief: as §3
# [9] = Percent increase in life span of dying mice tested in vivo at 22.75 mg/kg against ip implanted LOX amelanotic melanoma in mice (60-day survivors); format: functional; settings: Mus musculus, 1440 h, route intraperitoneal; method in brief: as §2
# [10] = Percent increase in life span of dying mice tested in vivo at 182 mg/kg against ip implanted LOX amelanotic melanoma in mice (60-day survivors); format: functional; settings: Mus musculus, 1440 h, route intraperitoneal; method in brief: as §2
# P388 [11] = assay: Change in tumor cell population in ip implanted P388 Leukemia in mice after administration of compound at 22.8 mg/kg; format: functional, Mus musculus; settings: route intraperitoneal
# Method in brief: (§4)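 Female Portage-CD2F1 mice were inoculated ip with ascitic fluid holding ca. 5.2×10^6 P388 cells. Dosing was ip on days 1-5, starting 24 h after inoculation, by average body weight, as a solution or suspension in saline plus Tween 80. KE is the net log change in viable tumor cell population from start to end of the treatment period.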
# P388 [12] = assay: Change in tumor cell population in ip implanted P388 Leukemia in mice after administration of compound at 45.5 mg/kg; format: functional, Mus musculus; settings: route intraperitoneal
# Method in brief: (§5)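 P388 leukemia: ascitic fluid with ca. 5.2×10^6 cells inoculated ip into Portage-CD₂F₁ female mice. Drug given ip on days 1-5, starting 24 h after inoculation, dosed by average body weight. Vehicle was saline plus Tween 80, as a solution or suspension. KE = net log change in viable tumor cells from start to end of treatment.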
# P388 [13] = assay: Change in tumor cell population in ip implanted P388 Leukemia in mice after administration of compound at 91 mg/kg; format: functional, Mus musculus; settings: route intraperitoneal; method in brief: as §5
# P388 [14] = assay: Percent increase in life span of dying mice tested in vivo at 22.8 mg/kg against ip implanted P388 Leukemia in mice; format: functional; settings: Mus musculus, route intraperitoneal
# Method in brief: (§6)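 Portage-CD2F1 female mice inoculated ip with ascitic fluid carrying ca. 5.2×10^6 P388 leukemia cells. Drug given ip daily on days 1-5, starting 24 h after inoculation, dosed by average body weight. %ILS is from the median day of death of dying mice versus controls.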
# P388 [15] = assay: Percent increase in life span of dying mice tested in vivo at 45.5 mg/kg against ip implanted P388 Leukemia in mice; format: functional; settings: Mus musculus, route intraperitoneal; method in brief: as §6
# P388 [16] = assay: Percent increase in life span of dying mice tested in vivo at 91 mg/kg against ip implanted P388 Leukemia in mice; format: functional; settings: Mus musculus, route intraperitoneal
# Method in brief: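 Portage-CD2F1 female mice were inoculated ip with ascitic fluid containing ca. 5.2×10^6 P388 leukemia cells. Drug was given ip daily on days 1-5, starting 24 h after inoculation, and dosed by average body weight. %ILS was calculated from the median day of death of dying mice versus controls.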
# P388 [17] = assay: Change in tumor cell population in ip implanted P388 Leukemia in mice after administration of compound at 11.4 mg/kg; format: functional, Mus musculus; settings: route intraperitoneal; method in brief: as §4
# P388 [18] = assay: Percent increase in life span of dying mice tested in vivo at 11.4 mg/kg against ip implanted P388 Leukemia in mice; format: functional; settings: Mus musculus, route intraperitoneal; method in brief: as §6
structure (smiles),measurement,setting,value
CNC(=O)OCc1nc2n(c1COC(=O)NC)CCS2,IC50,A549,190 µM
same,IC50,HT-29,108 µM
same,IC50,[1],147 µM
same,IC50,[2],118 µM
same,IC50,L1210 (Mus musculus),11 µM
CNC(=O)OCc1nc([S+](C)[O-])n(C)c1COC(=O)NC (stereo unspecified),ILS at 45.5 mg/kg,[3],-8%
same,ILS at 91 mg/kg,[4],-8%
same,KE,[5],2
same,KE,[6],1.8
same,KE,[7],2
same,KE,[8],2
same,ILS at 22.75 mg/kg,[9],-7%
same,ILS at 182 mg/kg,[10],2%
same,KE,P388 [11],1.4
same,KE,P388 [12],0.9
same,KE,P388 [13],1.3
same,ILS at 22.8 mg/kg,P388 [14],10%
same,ILS at 45.5 mg/kg,P388 [15],27%
same,ILS at 91 mg/kg,P388 [16],17%
same,KE,P388 [17],1.4
same,ILS at 11.4 mg/kg,P388 [18],10%
CNC(=O)OCc1nc(Sc2ccccc2)n(C)c1COC(=O)NC,IC50,A549,> 100 µM
same,IC50,HT-29,> 100 µM
same,IC50,[1],> 100 µM
same,IC50,[2],> 100 µM
same,IC50,L1210 (Mus musculus),> 100 µM
CNC(=O)OCc1nc2n(c1COC(=O)NC)CCCS2,IC50,A549,> 1000 µM
same,IC50,HT-29,> 1000 µM
same,IC50,[1],> 1000 µM
same,IC50,[2],> 650 µM
same,IC50,L1210 (Mus musculus),> 100 µM
